Screening data (PubChem)
Hits are enriched below; roughly 1.1% of the tested compounds scored in any of these assays.
Furin inhibitor – human furin inhibition | purified furin, fluorogenic substrate cleavage | inhibition, % at 20 µM or 30 µM | 220,000 compounds, 0.061% hits; in the data active = inhibition above about 25%
Thrombin inh – thrombin (human) inhibition | P00734 | alpha-thrombin, Boc-VPR-AMC fluorogenic substrate cleavage | inhibition, % at 5 µM | 220,000 compounds, 0.26% hits;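 active = inhibition at or above 40%; inactive = inhibition below 40%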
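Material: human alpha-thrombin protein. Incubation: reaction at ambient temperature. Technique: fluorescence of released AMC, ex 355 nm, em 460 nm. Control set: no-compound enzyme wells and no-enzyme blanks. Also added: Boc-VPR-AMC substrate, 15 µM final. Buffer or medium: pH 7.5 Tris (50 mM) with NaCl 150 mM, Tween 20 0.05%.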
FXIIa inh – blocks human coagulation factor XIIa protease activity; P00748; purified FXIIa, Boc-QGR-AMC fluorogenic substrate, 2 h; inhibition, % at 5 µM; 220,000 compounds, 0.3% hits; AID 800; in the data active = inhibition above about 40%
KLK5 inh – kallikrein 5 (human) inhibition | Q9Y337 | recombinant hK5, fluorogenic AMC substrate cleavage | inhibition, % at 5 µM | 210,000 compounds, 0.59% hits | AID 873;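 active = inhibition of 40% or more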
Target sequence (Q9Y337 67-293 limits assumed): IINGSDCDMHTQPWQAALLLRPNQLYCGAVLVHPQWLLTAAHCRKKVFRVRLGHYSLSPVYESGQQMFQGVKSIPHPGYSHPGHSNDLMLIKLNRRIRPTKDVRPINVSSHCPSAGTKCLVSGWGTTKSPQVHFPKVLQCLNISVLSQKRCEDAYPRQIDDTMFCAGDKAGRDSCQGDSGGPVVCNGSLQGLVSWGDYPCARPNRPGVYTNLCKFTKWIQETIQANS
FXIa inh – factor XIa (human) inhibition. 220,000 compounds, 0.14% hits. AID 798. purified FXIa, Boc-Glu-Ala-Arg-AMC fluorogenic substrate. P03951. inhibition, % at 5 µM;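 active = inhibition of at least 40%; inactive = inhibition below 40%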;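 note: fluorescence of freed AMC excited at 355 nm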
Each line names hits and unclear results; the compound was inactive in the other large screens.

O=C(c1ccc([N+](=O)[O-])cc1)n1nc(-c2ccccc2)nc1NCc1ccccc1	Thrombin inh 87
CCCCSC1=C(C#N)C(c2ccccc2C)C(C(=O)OCC)C(=O)N1 (stereo not given)	none
O=C(c1ccco1)n1nc(-c2ccccc2)nc1NCc1ccco1	none
CC1CCC2(CC1)NC(=S)N(C(C)(C)C)N2 (stereo not given)	KLK5 inh 42
COc1ccc(S(=O)(=O)n2nc(-c3ccc(Cl)cc3)cc2N)cc1OC	KLK5 inh 48
CC(=O)N(CCS(=O)(=O)c1ccc(Cl)cc1)Cc1cccs1	none
O=C(CSCCO)Nc1ccc([N+](=O)[O-])cc1	none (no result: FXIIa inh)
O=C(CSc1nnc(-c2ccc(C(F)(F)F)cn2)s1)c1ccccc1	none
CC(=O)c1ccc(N=C2SCCCN2C(=O)C2CCCC2)cc1	none
NC(=O)N/N=C/C=C/c1ccccc1	Thrombin inh 42
N=c1oc2ccccc2cc1-c1nc(-c2ccc(Cl)cc2)cs1	KLK5 inh 47
c1csc(CSc2nc3ccccc3s2)c1	none
O=c1oc(-c2ccco2)nc2ccccc12	KLK5 inh 44
Nc1cc2c(cc1[N+](=O)[O-])OCCOCCOCCO2	none
Cc1cc(OCC(=O)Nc2ccc(CN3CCCCC3)cc2)ccc1Cl	KLK5 inh 42
COc1ccc(CNc2nc(-c3cccnc3)nn2C(=O)CC(C)C)cc1	Thrombin inh 95
COc1cccc(C(=O)SC2=NCCS2)c1	KLK5 inh 60
CCn1c(N)c(C(=O)NCc2cccnc2)sc1=S	none
Cc1ccc(OCC(=O)N2CCC(N3CCCCCC3)CC2)cc1	Thrombin inh 42
CCn1cc(C(=O)OCC(=O)N(C)Cc2ccccc2)c(=O)c2ccc(C)nc21	none (no result: FXIIa inh)
N#Cc1c2c(c(Nc3ccc(O)cc3)n3c1nc1ccccc13)CCC2	KLK5 inh 44
CN(C)C(=O)COc1ccc(Oc2ccccc2)cc1	none
O=C1CC(=O)CC(c2ccccc2)C1	none
COc1ccc(CCNC(=O)Cn2cc(C(F)(F)F)cc(Cl)c2=O)cc1	none
CCNC(=S)NN(c1ccccc1)c1ccccc1	none
c1cc(CNC2=NCCCCC2)ccn1	KLK5 inh 65
Cc1c(-n2cc(C(=O)c3ccccc3O)cc(C#N)c2=O)c(=O)n(-c2ccccc2)n1C	KLK5 inh 65
CS(=O)(=O)N(CC(=O)Nc1ccc2c(c1)OCCO2)Cc1ccc(Cl)cc1	KLK5 inh 48
Cn1c(SCC(=O)N2c3ccccc3CCc3ccccc32)nnc1-c1cc2ccccc2cc1O	Thrombin inh 101
CCOCCCNC(=O)c1cccs1	KLK5 inh 42
COc1ccc(S(=O)(=O)N2CC(O)CC2C(=O)Nc2cccnc2)cc1 (stereo not given)	none
Cc1cc(C)nc(N2CCC(C(=O)Nc3nnc(C)s3)CC2)n1	none
Cc1cccc(Nc2c([N+](=O)[O-])cc(C(=O)N3CC(=O)Nc4ccccc43)cc2[N+](=O)[O-])c1	none
COc1cccc(C2CC(c3ccc(F)cc3)Nc3nc(N)nn32)c1 (stereo not given)	KLK5 inh 53
COc1ccc(C(=O)n2ccc(C)n2)cc1Br	KLK5 inh 70
N/C(=N\OC(=O)c1cc(Br)ccc1Cl)c1ccccn1	none
COCCCNC(=O)C(F)(F)C(F)(F)C(=O)NCCCOC	KLK5 inh 122
O=C(c1ccc([N+](=O)[O-])cc1)n1nc(-c2ccccc2)nc1NCc1ccc(F)cc1	Thrombin inh 52
COc1ccc(-c2[nH]nc3c2C(c2ccsc2)C(C#N)=C(N)O3)cc1 (stereo not given)	KLK5 inh 81
NC(CC(=O)O)c1ccc(Br)cc1 (stereo not given)	none
COc1ccccc1CC(=O)NCc1csc(-c2cccs2)n1	FXIIa inh 45, FXIa inh 47
O=C(C[n+]1cccc(CNC(=O)c2ccc(OC(F)F)cc2)c1)Nc1cc(C(F)(F)F)ccc1Cl	KLK5 inh 61
NNC(=O)c1ccc(CSc2nc3ccccc3s2)cc1	FXIIa inh 49
CCN1C(=O)C(CC(=O)Nc2ccc(Br)cc2)N(CCCc2ccccc2)C1=S (stereo not given)	none
